Among the data in ChEMBL document CHEMBL5661979, “Pharmacological inhibition of BMK1 suppresses tumor growth through promyelocytic leukemia protein” (Cancer Cell, 2010) are IC50, CL/F and inhibition values, retold here.

Data set [1] addresses Cyclin-dependent kinase 13 (Homo sapiens, UniProt Q14004). Kind of data set: Inhibition of CHED in human HeLa cells lysate pre incubated for 15 mins followed by ATP acyl phosphate probe addition and measured after 10 mins by LC-MS/MS analysis. It is filed as subcellular. The method in brief: (§1)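 KiNativ profiling in HeLa lysate (5 mg/mL total protein). Lysate incubated 15 min with inhibitor at 50, 10, 2, 0.8 or 0 μM. ATP or ADP acylphosphate probe then added (5 μM final) and reacted 10 min. Reaction stopped with urea and analysed by targeted MS, using up to four fragment ions per kinase peptide-probe conjugate. % inhibition taken against untreated lysate. Run in duplicate.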

The target of data set [2] is Tyrosine-protein kinase Lyn (Homo sapiens, UniProt P07948). Kind of data set: Inhibition of LYN in human HeLa cells lysate pre incubated for 15 mins followed by ATP acyl phosphate probe addition and measured after 10 mins by LC-MS/MS analysis. It is filed as subcellular.
Data set [3] deals with Dual specificity mitogen-activated protein kinase kinase 3 (Homo sapiens, UniProt P46734). Put plainly: Inhibition of MAP2K3 in human HeLa cells lysate pre incubated for 15 mins followed by ATP acyl phosphate probe addition and measured after 10 mins by LC-MS/MS analysis. In kind it is subcellular.
The target of data set [4] is Cyclin-dependent kinase 11B (Homo sapiens, UniProt P21127). Put plainly: Inhibition of PITSLRE in human HeLa cells lysate pre incubated for 15 mins followed by ATP acyl phosphate probe addition and measured after 10 mins by LC-MS/MS analysis. In kind it is subcellular.
For data set [5], the target named is Ribosomal protein S6 kinase alpha-1 (Homo sapiens, UniProt Q15418). Put plainly: Inhibition of RSK1 domain 2 K2 site in human HeLa cells lysate pre incubated for 15 mins followed by ADP acyl phosphate probe addition and measured after 10 mins by LC-MS/MS analysis. It is filed as subcellular.
The target of data set [6] is Peripheral plasma membrane protein CASK (Homo sapiens, UniProt O14936). Put plainly: Inhibition of CASK in human HeLa cells lysate pre incubated for 15 mins followed by ADP acyl phosphate probe addition and measured after 10 mins by LC-MS/MS analysis. In kind it is subcellular. The method in brief:
as §1

Data set [7] addresses Cyclin-dependent kinase 2 (Homo sapiens, UniProt P24941). Kind of data set: Inhibition of CDK2 K2 site in human HeLa cells lysate pre incubated for 15 mins followed by ADP acyl phosphate probe addition and measured after 10 mins by LC-MS/MS analysis. In kind it is subcellular. The method in brief:
as §1

The target of data set [8] is Dual specificity mitogen-activated protein kinase kinase 6 (Homo sapiens, UniProt P52564). Kind of data set: Inhibition of MAP2K6 in human HeLa cells lysate pre incubated for 15 mins followed by ADP acyl phosphate probe addition and measured after 10 mins by LC-MS/MS analysis. In kind it is subcellular.
Data set [9] has as its target Phosphorylase b kinase gamma catalytic chain, liver/testis isoform (Homo sapiens, UniProt P15735). Kind of data set: Inhibition of PHKg2 in human HeLa cells lysate pre incubated for 15 mins followed by ADP acyl phosphate probe addition and measured after 10 mins by LC-MS/MS analysis. It is filed as subcellular.
In data set [10] the target is Protein kinase C zeta type (Homo sapiens, UniProt Q05513). Put plainly: Inhibition of PKCzeta in human HeLa cells lysate pre incubated for 15 mins followed by ADP acyl phosphate probe addition and measured after 10 mins by LC-MS/MS analysis. It is filed as subcellular.
Data set [11] has as its target Serine/threonine-protein kinase D3 (Homo sapiens, UniProt O94806). Put plainly: Inhibition of PKD3 in human HeLa cells lysate pre incubated for 15 mins followed by ADP acyl phosphate probe addition and measured after 10 mins by LC-MS/MS analysis. It is filed as subcellular.
Data set [12] addresses Macrophage-stimulating protein receptor (Homo sapiens, UniProt Q04912). Put plainly: Inhibition of RON in human HeLa cells lysate pre incubated for 15 mins followed by ADP acyl phosphate probe addition and measured after 10 mins by LC-MS/MS analysis. In kind it is subcellular.
Data set [13] is described as follows: Clearance in Sprague-Dawley rat at 2 mg/kg, po measured up to 8 hrs by LC-MS/MS analysis. In kind it is ADME, organism-based. The note with it: in vivo. The method, boiled down:
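Sprague-Dawley rats given one intravenous dose or one oral dose of 2 mg/kg. Plasma drug concentrations were followed over time, with samples taken out to 8 hr after dosing. PK parameters (clearance, volume of distribution, half-life, oral bioavailability, Cmax) were calculated from these concentration–time data.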

A short description of data set [14]: Inhibition of MSK1/2 in human HeLa cells lysate at 50 uM pre incubated for 15 mins followed by ADP acyl phosphate probe addition and measured after 10 mins by LC-MS/MS analysis relative to control. The note with it: 25 min, condition cancer.
For data set [15], the target named is Glycogen synthase kinase-3 beta (Homo sapiens, UniProt P49841). Put plainly: Inhibition of GSK3B isoform 2 in human HeLa cells lysate at 50 uM pre incubated for 15 mins followed by ADP acyl phosphate probe addition and measured after 10 mins by LC-MS/MS analysis relative to control. The note with it: time 25.0 min. It is filed as subcellular.
Data set [16] addresses Serine/threonine-protein kinase Chk2 (Homo sapiens, UniProt O96017). Put plainly: Inhibition of CHK2 in human HeLa cells lysate at 50 uM pre incubated for 15 mins followed by ADP acyl phosphate probe addition and measured after 10 mins by LC-MS/MS analysis relative to control. It is filed as subcellular. The note with it: time 25.0 min.
Data set [17] deals with Ribosomal protein S6 kinase alpha-3 (Homo sapiens, UniProt P51812). Put plainly: Inhibition of RSK2 domain 1 in human HeLa cells lysate at 50 uM pre incubated for 15 mins followed by ADP acyl phosphate probe addition and measured after 10 mins by LC-MS/MS analysis relative to control. It is filed as subcellular. The note with it: time 25.0 min.
Data set [18] concerns the target Calcium/calmodulin-dependent protein kinase type II subunit gamma (Homo sapiens, UniProt Q13555). Kind of data set: Inhibition of CAMK2g in human HeLa cells lysate at 10 uM pre incubated for 15 mins followed by ADP acyl phosphate probe addition and measured after 10 mins by LC-MS/MS analysis relative to control. It is filed as subcellular. The note with it: time 25.0 min. The method, boiled down:
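KiNativ-type profiling in HeLa lysate (5 mg/mL total protein). Lysate preincubated 15 min with inhibitor at 50, 10, 2, 0.8 or 0 μM, then ATP or ADP acylphosphate probe added (5 μM final) for 10 min. Reaction stopped with urea and analysed by targeted MS, using up to four fragment ions per kinase peptide-probe conjugate. % inhibition calculated against untreated lysate. Duplicate reactions.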

Data set [19] can be described thus: Inhibition of MSK1/2 in human HeLa cells lysate at 10 uM pre incubated for 15 mins followed by ADP acyl phosphate probe addition and measured after 10 mins by LC-MS/MS analysis relative to control. Conditions: 25 min, condition cancer.
The target in data set [20] is Mitogen-activated protein kinase 3 (Homo sapiens, UniProt P27361). Put plainly: Inhibition of ERK1 in human HeLa cells lysate at 2 uM pre incubated for 15 mins followed by ADP acyl phosphate probe addition and measured after 10 mins by LC-MS/MS analysis relative to control. The note with it: time 25.0 min. It is filed as subcellular.
For data set [21], the target named is Tyrosine-protein kinase Fer (Homo sapiens, UniProt P16591). Kind of data set: Inhibition of FER in human HeLa cells lysate at 10 uM pre incubated for 15 mins followed by ATP acyl phosphate probe addition and measured after 10 mins by LC-MS/MS analysis relative to control. In kind it is subcellular. Conditions: time 25.0 min.

SMILES strings stand for the structures.

Chain of Tyrosine-protein kinase Lyn (P07948 whole entry): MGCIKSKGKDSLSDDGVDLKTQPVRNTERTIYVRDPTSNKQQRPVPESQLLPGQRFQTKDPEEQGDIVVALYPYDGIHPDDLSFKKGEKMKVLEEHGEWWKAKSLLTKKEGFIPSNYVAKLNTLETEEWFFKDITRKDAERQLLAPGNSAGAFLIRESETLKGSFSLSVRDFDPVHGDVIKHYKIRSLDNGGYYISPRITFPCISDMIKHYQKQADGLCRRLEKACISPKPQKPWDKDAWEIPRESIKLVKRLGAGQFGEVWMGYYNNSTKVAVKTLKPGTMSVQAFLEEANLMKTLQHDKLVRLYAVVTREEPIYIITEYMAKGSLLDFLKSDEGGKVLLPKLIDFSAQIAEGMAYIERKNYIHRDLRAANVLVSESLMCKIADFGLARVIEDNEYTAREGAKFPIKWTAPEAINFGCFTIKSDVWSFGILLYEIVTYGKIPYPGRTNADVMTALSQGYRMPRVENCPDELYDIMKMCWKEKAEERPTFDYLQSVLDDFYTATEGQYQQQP
Chain of Cyclin-dependent kinase 13 (Q14004 whole entry, the tested form may be a part): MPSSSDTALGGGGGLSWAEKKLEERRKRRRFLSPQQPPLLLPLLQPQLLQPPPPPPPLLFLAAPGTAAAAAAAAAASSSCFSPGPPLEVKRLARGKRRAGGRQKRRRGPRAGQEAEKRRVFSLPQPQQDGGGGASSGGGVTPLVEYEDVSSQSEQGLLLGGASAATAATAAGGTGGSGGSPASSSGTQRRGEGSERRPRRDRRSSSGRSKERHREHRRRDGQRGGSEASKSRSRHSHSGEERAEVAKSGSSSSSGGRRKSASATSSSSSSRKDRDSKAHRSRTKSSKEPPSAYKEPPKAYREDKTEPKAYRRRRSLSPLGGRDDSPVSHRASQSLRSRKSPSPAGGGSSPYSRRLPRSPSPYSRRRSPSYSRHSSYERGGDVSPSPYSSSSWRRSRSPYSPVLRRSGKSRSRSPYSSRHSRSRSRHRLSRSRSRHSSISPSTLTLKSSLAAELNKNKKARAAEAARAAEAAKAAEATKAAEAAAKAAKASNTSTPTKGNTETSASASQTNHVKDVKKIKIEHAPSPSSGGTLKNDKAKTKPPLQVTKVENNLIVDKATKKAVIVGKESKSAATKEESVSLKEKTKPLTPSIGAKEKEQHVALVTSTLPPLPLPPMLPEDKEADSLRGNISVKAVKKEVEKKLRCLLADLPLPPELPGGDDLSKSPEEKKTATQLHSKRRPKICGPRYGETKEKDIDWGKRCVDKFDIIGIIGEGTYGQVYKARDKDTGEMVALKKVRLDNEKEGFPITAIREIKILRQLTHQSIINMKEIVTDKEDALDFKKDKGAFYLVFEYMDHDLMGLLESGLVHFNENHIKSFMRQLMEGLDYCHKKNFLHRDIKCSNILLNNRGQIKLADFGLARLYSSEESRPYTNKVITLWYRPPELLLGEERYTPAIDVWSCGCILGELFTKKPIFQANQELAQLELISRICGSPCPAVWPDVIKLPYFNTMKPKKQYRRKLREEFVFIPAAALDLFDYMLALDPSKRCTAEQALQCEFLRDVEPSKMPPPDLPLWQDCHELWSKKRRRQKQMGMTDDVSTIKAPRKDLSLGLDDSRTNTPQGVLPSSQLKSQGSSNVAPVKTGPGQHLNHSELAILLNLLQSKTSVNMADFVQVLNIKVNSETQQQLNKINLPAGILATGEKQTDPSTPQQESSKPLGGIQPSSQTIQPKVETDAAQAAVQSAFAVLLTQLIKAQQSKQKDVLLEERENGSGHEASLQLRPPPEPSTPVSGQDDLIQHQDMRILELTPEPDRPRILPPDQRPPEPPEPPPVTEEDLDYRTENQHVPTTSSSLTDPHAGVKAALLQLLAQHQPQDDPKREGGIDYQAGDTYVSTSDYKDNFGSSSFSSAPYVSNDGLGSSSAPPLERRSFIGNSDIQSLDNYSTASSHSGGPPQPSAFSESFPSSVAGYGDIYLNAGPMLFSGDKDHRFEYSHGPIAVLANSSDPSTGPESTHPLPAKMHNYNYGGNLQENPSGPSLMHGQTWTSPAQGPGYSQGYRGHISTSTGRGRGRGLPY
Chain of Tyrosine-protein kinase Fer (P16591 whole entry, looked up): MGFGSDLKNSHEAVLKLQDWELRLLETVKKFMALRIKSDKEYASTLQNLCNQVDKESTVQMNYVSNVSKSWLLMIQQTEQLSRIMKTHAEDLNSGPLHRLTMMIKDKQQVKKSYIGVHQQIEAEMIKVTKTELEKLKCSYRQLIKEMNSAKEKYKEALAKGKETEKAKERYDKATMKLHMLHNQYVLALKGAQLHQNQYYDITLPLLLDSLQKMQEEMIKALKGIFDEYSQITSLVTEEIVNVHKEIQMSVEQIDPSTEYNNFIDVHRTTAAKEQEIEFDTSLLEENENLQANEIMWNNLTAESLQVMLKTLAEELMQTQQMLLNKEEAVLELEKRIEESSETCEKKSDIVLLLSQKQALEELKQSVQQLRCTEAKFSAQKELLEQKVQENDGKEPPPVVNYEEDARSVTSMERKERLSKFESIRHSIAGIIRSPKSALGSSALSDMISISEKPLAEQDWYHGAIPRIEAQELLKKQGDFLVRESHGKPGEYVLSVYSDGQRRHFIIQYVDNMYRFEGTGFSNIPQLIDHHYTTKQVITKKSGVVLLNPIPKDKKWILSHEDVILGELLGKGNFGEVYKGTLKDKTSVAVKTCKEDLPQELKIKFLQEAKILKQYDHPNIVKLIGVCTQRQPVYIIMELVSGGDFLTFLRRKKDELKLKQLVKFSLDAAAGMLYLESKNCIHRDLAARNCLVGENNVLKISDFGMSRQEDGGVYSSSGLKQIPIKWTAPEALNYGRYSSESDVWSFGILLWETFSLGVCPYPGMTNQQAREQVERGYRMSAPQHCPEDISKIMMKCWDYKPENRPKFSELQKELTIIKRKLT
Chain of Cyclin-dependent kinase 11B (P21127 whole entry, the tested form may be a part): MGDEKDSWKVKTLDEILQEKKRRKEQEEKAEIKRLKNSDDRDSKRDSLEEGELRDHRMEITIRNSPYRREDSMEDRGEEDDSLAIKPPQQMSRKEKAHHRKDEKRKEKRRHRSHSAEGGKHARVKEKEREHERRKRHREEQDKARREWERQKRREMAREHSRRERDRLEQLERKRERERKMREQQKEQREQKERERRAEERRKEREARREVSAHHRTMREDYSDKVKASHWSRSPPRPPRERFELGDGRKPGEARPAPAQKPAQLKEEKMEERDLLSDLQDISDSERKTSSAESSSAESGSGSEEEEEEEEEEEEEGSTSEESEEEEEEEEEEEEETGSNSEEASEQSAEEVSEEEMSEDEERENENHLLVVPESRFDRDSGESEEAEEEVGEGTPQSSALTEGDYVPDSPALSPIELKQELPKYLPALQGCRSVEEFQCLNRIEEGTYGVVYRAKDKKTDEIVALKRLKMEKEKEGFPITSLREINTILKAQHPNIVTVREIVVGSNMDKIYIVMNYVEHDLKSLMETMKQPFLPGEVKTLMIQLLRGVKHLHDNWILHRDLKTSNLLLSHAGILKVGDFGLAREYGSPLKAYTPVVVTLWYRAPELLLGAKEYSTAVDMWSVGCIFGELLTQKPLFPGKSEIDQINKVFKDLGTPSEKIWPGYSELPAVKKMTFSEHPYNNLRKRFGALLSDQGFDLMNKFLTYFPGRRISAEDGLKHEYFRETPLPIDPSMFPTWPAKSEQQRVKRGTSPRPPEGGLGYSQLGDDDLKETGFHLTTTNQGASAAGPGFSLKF
Chain of Phosphorylase b kinase gamma catalytic chain, liver/testis isoform (P15735 whole entry, canonical isoform): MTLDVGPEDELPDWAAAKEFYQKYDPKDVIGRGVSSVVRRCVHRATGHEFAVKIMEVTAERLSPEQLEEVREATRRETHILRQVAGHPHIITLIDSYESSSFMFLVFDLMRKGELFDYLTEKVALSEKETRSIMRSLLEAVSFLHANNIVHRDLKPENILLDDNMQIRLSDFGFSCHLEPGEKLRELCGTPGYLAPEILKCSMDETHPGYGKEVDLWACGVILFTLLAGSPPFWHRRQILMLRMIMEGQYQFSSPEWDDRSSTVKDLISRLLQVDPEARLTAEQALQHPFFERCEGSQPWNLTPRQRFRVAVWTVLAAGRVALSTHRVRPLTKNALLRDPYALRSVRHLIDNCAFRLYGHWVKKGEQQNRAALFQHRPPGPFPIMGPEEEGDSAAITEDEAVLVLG
Chain of Serine/threonine-protein kinase Chk2 (O96017 whole entry, the tested form may be a part): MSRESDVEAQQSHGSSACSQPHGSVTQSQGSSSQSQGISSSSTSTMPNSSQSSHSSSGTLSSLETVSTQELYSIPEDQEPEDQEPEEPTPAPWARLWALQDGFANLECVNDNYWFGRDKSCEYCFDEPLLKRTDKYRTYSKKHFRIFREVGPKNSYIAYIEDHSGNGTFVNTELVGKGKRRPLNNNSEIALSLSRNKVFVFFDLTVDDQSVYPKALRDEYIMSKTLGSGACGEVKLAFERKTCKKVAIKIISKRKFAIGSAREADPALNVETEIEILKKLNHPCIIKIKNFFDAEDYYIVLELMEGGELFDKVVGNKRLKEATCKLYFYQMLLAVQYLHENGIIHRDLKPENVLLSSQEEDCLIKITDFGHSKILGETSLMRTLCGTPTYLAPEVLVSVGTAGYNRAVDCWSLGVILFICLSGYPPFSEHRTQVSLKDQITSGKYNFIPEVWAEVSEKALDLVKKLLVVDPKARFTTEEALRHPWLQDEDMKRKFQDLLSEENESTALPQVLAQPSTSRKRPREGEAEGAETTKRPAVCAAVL
Chain of Glycogen synthase kinase-3 beta (P49841 whole entry, looked up, canonical isoform): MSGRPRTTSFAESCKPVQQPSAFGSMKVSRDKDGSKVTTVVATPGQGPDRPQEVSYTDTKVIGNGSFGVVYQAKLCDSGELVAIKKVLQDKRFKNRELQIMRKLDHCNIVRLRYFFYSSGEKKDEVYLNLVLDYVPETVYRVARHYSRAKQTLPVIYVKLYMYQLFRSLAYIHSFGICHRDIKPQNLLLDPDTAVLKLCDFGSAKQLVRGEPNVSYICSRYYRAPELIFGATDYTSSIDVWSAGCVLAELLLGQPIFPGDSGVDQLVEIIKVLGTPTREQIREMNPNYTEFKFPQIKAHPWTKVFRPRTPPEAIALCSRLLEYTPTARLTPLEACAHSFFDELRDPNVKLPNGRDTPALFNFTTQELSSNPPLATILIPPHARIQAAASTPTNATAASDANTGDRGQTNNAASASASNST

With `CCOc1cc(N2CCC(O)CC2)ccc1Nc1ncc2c(n1)N(C)c1ccccc1C(=O)N2C`, the IC50 (as a rule, the midpoint of a concentration-inhibition curve) in [1] was > 50 µM; in [2] it was > 50 µM; in data set [3], > 50 µM; in data set [4], > 50 µM; in data set [5] it was 31 µM; in [6], > 50 µM. Besides, the IC50 in data set [7], in [8], in data set [9], in data set [10], in data set [11] and in [12] was > 50 µM in each case. Besides, the CL/F (usually the apparent clearance, not corrected for the fraction that reaches the circulation) in data set [13] was 26 mL/min/kg. Moreover, the inhibition – broadly, the drop in the measured response relative to a control, in per cent – at 50 µM in [14] came to 10%. Also, the inhibition is 5.1% in data set [15]; -2.7% in [16]; -4.3% in [17]; -2.3% in [18]; 16.2% in [20]; 0% in [21]. Besides, the inhibition at 10 µM in data set [19] turned out to be 37.4%.
